# From PubChem BioAssay AID588322 (Southern Research Specialized Biocontainment Screening …, 2011)
# Active and inactive are the calls of the source.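 How the source made its calls: active means compound blocking phage lysis by over 30% at some tested dose and judged capsule specific; inactive means the rest.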
# System: not listed separately
# Test: capsule-loss sensitization to T7 lysis – T7 phage, set 5, selectivity assay for bacterial capsule biogenesis inhibitors, dose response (AID 588322)
# Settings: E. coli EV36 T7 phage lysis, OD600 3 h; at 100 µM (top of the series)
# Method in brief: (§1)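 Assay system: E. coli EV36 (K1:K-12 hybrid); buffer or medium: LB medium; dosing: dilution series from 100 to 0.39 µM final, 1% DMSO; schedule: 1.5 h compound at 37 °C, then 3 h post-infection; detection: OD600 absorbance at 3 h post-infection; read-out basis: Capsule-loss-dependent T7 phage lysis judged from culture OD600; repeats: quadruplicate per concentration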
row,Compound,"cell growth (A600 at 3 h p.i., % of EV36+DMSO+T7 control); lower = more lysis"
1,CCOc1ccc(-c2cc(NC(=O)c3c(F)cccc3F)c(C(=O)OC)s2)cc1,114% (inactive)
2,Cc1onc(-c2ccccc2)c1C(=O)Nc1cc(-c2ccccc2)sc1C(=O)O,104% (inactive)
3,COC(=O)c1sc(-c2ccccc2)cc1NC(=O)c1c(F)cccc1F,111% (inactive)

# System: E. coli EV36 T7 phage lysis, OD600 3 h
# Test: as above
# Settings: not given
# Method in brief: as §1
row,Compound,IC50
1,O=C(Nc1cc(-c2ccccc2)sc1C(=O)O)c1cccc(Cl)c1,33.4 µM (inactive)
2,CCOc1ccc(-c2cc(NC(=O)c3c(F)cccc3F)c(C(=O)O)s2)cc1,0.71 µM (inactive)
3,O=C(Nc1cc(-c2ccccc2)sc1C(=O)O)c1cc(Cl)c2c(c1)OCCO2,16 µM (inactive)
4,O=C(Nc1cc(-c2ccccc2)sc1C(=O)O)c1cccc(F)c1,29.4 µM (inactive)
5,Cc1ccc(C(=O)Nc2cc(-c3ccccc3)sc2C(=O)O)s1,41.7 µM (inactive)
6,O=C(Nc1cc(-c2ccccc2)sc1C(=O)O)c1ccc2c(c1)OCCO2,12.7 µM (inactive)
7,O=C(O)c1sc(-c2ccccc2)cc1NC(=O)C1CCCC1,57.4 µM (inactive)
8,O=C(Nc1cc(-c2ccccc2)sc1C(=O)O)c1ccc(Cl)s1,15 µM (inactive)
9,Cc1c(C(=O)Nc2cc(-c3ccccc3)sc2C(=O)O)oc2ccccc12,30.1 µM (inactive)
10,O=C(Nc1cc(-c2ccccc2)sc1C(=O)O)c1cc2ccccc2o1,7.11 µM (inactive)
11,O=C(Nc1cc(-c2ccccc2)sc1C(=O)O)c1ccc(Br)o1,8.13 µM (inactive)
12,CCOc1ccc(-c2cc(NC(=O)c3cccc(Cl)c3)c(C(=O)O)s2)cc1,4.25 µM (inactive)
13,O=C(Nc1cc(-c2ccccc2)sc1C(=O)O)c1cccs1,7.11 µM (inactive)
14,CCOc1ccc(-c2cc(NC(=O)c3ccc(OC)c(OC)c3)c(C(=O)O)s2)cc1,7.72 µM (inactive)
15,O=C(O)c1sc(-c2ccccc2)cc1NC(=O)C1CCCCC1,55 µM (inactive)
